# Shown are actives, neighbours in structure and some others; about 3.3% of the full set was active somewhere.
# GAA850 FXN act = frataxin GAA850 promoter activation; HEK293 lucGAA850 FXN promoter luciferase reporter, 24 h; percent of 10 µM SAHA response; activation, % at 6 µM; 360,000 tested, 0.56% active; AID 540364;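 active = activation above the average of all compounds screened plus 3 SD, cutoff fixed separately per campaign, cut at about 7.5% in these data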;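 also: 0% = DMSO wells and 100% = 10 µM SAHA wells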
# ABCB6 inh MLPCN = human ABCB6 transporter inhibition. Q9NP58. K562-ABCB6 porphyrin accumulation, flow cytometry, 1 h; hits give low values. fluorescence ratio to DMSO, % at 10 µM. 360,000 tested, 0.19% active;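 active = fluorescence ratio to DMSO below 75%, the collection mean minus 3 SD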;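 also: signal is porphyrin accumulated inside mitochondria; 100% equals median channel fluorescence of DMSO control wells; lower ratio means ABCB6 inhibition with less porphyrin fluorescence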
# STAT3 act = increases IL-6 driven STAT3 reporter signal; activation (% of control), % at 5.6 µM; U3A cells, IL-6 STAT3-luciferase reporter, luminescence; 100% = signal with IL-6 EC80 alone; 190,000 tested, 0.91% active;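 active = activation above the screen-wide mean of compound activation plus 3 SD, cut at about 130% in these data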;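 also: 0% = background luminescence of wells with medium and substrate only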
#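 Detection: reporter luminescence signal / Assay system: STAT1-lacking human U3A cells, STAT3 luciferase reporter / Incubation: compound pre-incubation 1 h before IL-6, then 6 h stimulation at 37 °C / Control set: IL-6-only high control / Read-out: % activation relative to IL-6 control / Probe or stimulus: Interleukin-6, 33 ng/mL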
# AHR act = activates the human aryl hydrocarbon receptor. 320,000 tested, 2.5% active. P35869. activation, % at 5 µM. AHR-responsive luciferase reporter cells, luminescence; in the data active = activation above about 47%;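 also: 0% = vehicle wells and 100% = reference agonist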
# AHR act cf = human AHR activation, confirmation | shares compounds with AHR act | human cells, AHR-responsive luciferase reporter, luminescence | AID 2845 | activation, % at 9 µM | 2,300 tested, 87% active; in the data active = activation above about 49%;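 also: HepG2 hepatoma cells carrying a DRE-driven firefly luciferase reporter; 0% = vehicle wells and 100% = reference agonist wells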
# PXR act counter = PXR activation, counter-screen for AHR activators; cell-based PXR reporter, luciferase luminescence; 2,300 tested, 88% active; shares compounds with AHR act; activation, % at 11.6 µM; in the data active = activation above about 11%;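 also: human hepatoma DPX-2 cells expressing full-length human PXR; 0% = DMSO and 100% = reference agonist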
# Target sequence (O75469 whole entry, looked up): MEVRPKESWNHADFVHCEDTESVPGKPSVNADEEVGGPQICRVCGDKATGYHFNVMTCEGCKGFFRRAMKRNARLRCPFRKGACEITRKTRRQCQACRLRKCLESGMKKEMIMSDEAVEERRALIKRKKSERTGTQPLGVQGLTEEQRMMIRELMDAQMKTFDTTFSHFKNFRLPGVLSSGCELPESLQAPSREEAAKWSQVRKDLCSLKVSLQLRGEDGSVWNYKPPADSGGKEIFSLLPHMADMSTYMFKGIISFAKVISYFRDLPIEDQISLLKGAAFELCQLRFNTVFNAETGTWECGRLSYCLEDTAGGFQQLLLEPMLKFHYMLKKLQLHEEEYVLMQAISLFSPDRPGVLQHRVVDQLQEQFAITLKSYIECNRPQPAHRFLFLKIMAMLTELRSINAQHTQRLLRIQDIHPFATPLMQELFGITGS
# Active calls of the source: *; nt = no result shown.
SMILES,GAA850 FXN act,ABCB6 inh MLPCN,STAT3 act,AHR act,AHR act cf,PXR act counter
CCOc1ccccc1NC(=S)Nc1ncccc1C,-4,103,96,122*,81*,52*
O=c1nc2sc3ccccc3n2c(=O)n1-c1cccc(Cl)c1,5,100,118,81*,115*,33*
CCS(=O)(=O)N1Cc2ccccc2CC1C(=O)Nc1nnc(SCc2ccc(F)cc2)s1 (stereo not drawn),4,99,97,1,nt,nt
c1ccc2c(c1)ncn2-c1cncnc1,nt,101,nt,nt,nt,nt
CC1=C(C(=O)OCc2ccc3c(c2)OCO3)C(c2cccc([N+](=O)[O-])c2)NC(=O)N1 (stereo not drawn),-8,98,93,18,nt,nt
CCNC(=S)Nc1ccc(NC(=O)c2ccccc2O)cc1,2,99,nt,0,nt,nt
O=C1Cc2ccccc2C(=O)N1c1ccccc1,1,103,nt,-2,nt,nt
CCOc1ccc2oc(C(=O)Nc3ccc4c(c3)OCO4)c(C)c2c1,4,99,nt,83*,38,25*
O=C(Nc1ccccc1N1CCCC1)c1ccc([N+](=O)[O-])cc1Cl,0,106,104,91*,87*,212*
COc1cc(OC)cc(C(=O)NC2=NCCS2)c1,0,93,93,95*,101*,20*
CC1CCN(c2ccc(NC(=S)NC(=O)c3ccc(-c4cccc([N+](=O)[O-])c4)o3)cc2)CC1,3,103,93,82*,27,15*
C=C(CN(C)C)C(=O)c1ccc2c(c1)OCO2,-15,98,nt,nt,nt,nt
O=C(c1ccc2nc[nH]c2c1)N1CCN(c2ncc(C(F)(F)F)cc2Cl)CC1,3,107,nt,-2,nt,nt
CC(=O)n1cc([C@H]2C=C(C(=O)O)O[C@@H](OCCCCO)C2)c2ccccc21,-1,97,nt,4,nt,nt
O=C(NCc1cccs1)c1cc(-c2cccs2)on1,4,100,99,-3,nt,nt
c1ccc(-c2ccc3c(c2)c2c4n3CCN=C4CCC2)cc1,3,100,104,93*,84*,11*
CCOc1ccc(NC(=O)COC(=O)c2ccc3ncsc3c2)cc1OCC,2,96,nt,nt,nt,nt
CCOC(=O)N1CCN(C(=O)C2CCN(c3nnc(-n4cccc4)s3)CC2)CC1,1,101,nt,1,nt,nt
CCN(C(=O)COC(=O)CNC(=O)c1ccc2ccccc2c1)C1CCS(=O)(=O)C1 (stereo not drawn),-2,102,96,3,nt,nt
O=c1c(Cl)c2oc3ccccc3nc-2c2ccccc12,1,169,120,81*,123*,16*
CCN(C(=O)c1cc(Cl)ccc1Cl)C1CCS(=O)(=O)C1 (stereo not drawn),1,99,nt,-1,nt,nt
C=CCn1cc(/C=C2/NC(=O)NC2=O)c2ccccc21,2,92,nt,97*,91*,35*
CC(=O)NCCNc1nc2c(-c3ccccc3)nnn2c2ccccc12,5,95,nt,88*,113*,19*
Cc1ccc(N=Nc2c(O)[nH]c3ccc(F)cc23)cc1,5,111,nt,114*,129*,22*
COc1cc(OC)cc(-c2c(-c3cccs3)c3cc(-c4ccc5cc[nH]c5c4)ccc3n2C)c1,1,94,nt,12,nt,nt
SMILES,GAA850 FXN act,ABCB6 inh MLPCN,STAT3 act,AHR act,AHR act cf,PXR act counter
CCOC(=O)COn1c(=O)c(-c2ccc(F)cc2)[n+]([O-])c2ccccc21,0,97,nt,nt,nt,nt
COC(=O)N/N=C\C=C\c1ccc2c(c1)OCO2,1,97,100,20,nt,nt
COC(=O)CCCC1=CC2=CC(=O)C(C)(OC(=O)c3ccc(Cl)nc3)C(=O)C2=CO1 (stereo not drawn),nt,nt,nt,3,nt,nt
S=c1nc2ccccc2c2nc(-c3ccccc3Br)[nH]n12,1,105,nt,123*,130*,38*
Cc1ccccc1NC(=O)NNC(=O)CCc1ccccc1,3,86,nt,-3,nt,nt
Clc1ccc2[nH]c3c(NCCN4CCOCC4)ncnc3c2c1,2,98,99,80*,93*,51*
Cc1ccc(C(=O)Nc2ccc3c(c2)OCO3)cc1NC(=O)c1ccco1,1,97,112,122*,86*,33*
C#Cc1ccc(C(=O)Nc2cc(C(N)=O)ccc2N2CCOCC2)cc1,-5,97,104,80*,72*,12*
O=C(CSc1ccc(-c2ccccn2)nn1)c1ccc([N+](=O)[O-])cc1,3,95,96,2,nt,nt
O=C(c1cc2cc(Cl)ccc2oc1=O)N1CCOCC1,-2,88,101,-1,nt,nt

# Screens deposited in PubChem by several laboratories.
